Test results published in ChEMBL document CHEMBL1137462, “Indoloxypropanolamine analogues as 5-HT(1A) receptor antagonists” (Bioorg Med Chem Lett, 2007).

How the values were obtained:
[1] = target: Beta-1 adrenergic receptor (Homo sapiens, UniProt P08588); assay: Binding affinity at human adrenergic beta-1 receptor
[2] = target: T1, 5-hydroxytryptamine receptor 1A (Homo sapiens, UniProt P08908); assay: Antagonist activity at human 5HT1A expressed in mouse LM(tK-) cells assessed as inhibition of 5-HT-stimulated [35S]GTP-gamma-S binding; assay type: functional, cell-based
T1 sequence (P08908 whole entry): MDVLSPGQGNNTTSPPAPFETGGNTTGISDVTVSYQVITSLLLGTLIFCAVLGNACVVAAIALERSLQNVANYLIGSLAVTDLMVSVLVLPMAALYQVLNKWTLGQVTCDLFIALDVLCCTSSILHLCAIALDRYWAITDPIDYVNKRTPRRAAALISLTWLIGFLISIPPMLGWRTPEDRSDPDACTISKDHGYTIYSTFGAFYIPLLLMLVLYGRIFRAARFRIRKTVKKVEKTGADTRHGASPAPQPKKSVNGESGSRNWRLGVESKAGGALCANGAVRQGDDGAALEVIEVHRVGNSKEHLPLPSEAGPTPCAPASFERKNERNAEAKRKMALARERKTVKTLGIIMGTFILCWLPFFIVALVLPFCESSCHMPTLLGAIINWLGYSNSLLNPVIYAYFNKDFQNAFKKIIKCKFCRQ
How it was run: (§1)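 [35S]GTPγS binding in mouse LM(tk−) cells expressing the human 5-HT1A receptor, with binding stimulated by 300 nM 5-HT. Ki was calculated from inhibition of that stimulation. Maximal inhibition was expressed as a percentage of the stimulation produced by a maximal 5-HT concentration. Where Ki could not be obtained, inhibition was read at the highest accurately testable compound concentration.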

[3] = target: T2, 5-hydroxytryptamine receptor 1A (Homo sapiens) (UniProt P08908); assay: Antagonist activity at human 5HT1A expressed in mouse LM(tK-) cells assessed as maximal inhibition of 5-HT-stimulated [35S]GTPgammaS binding; assay type: functional, cell-based; parameters: scale not given: the % may be the effect or the level left
T2 sequence (whole entry): T1 sequence (P08908 whole entry)

[4] = target: T1, 5-hydroxytryptamine receptor 1A; assay: Displacement of [3H]DPAT from human 5HT1A receptor
How it was run: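 Radioligand binding in vitro using cell lines expressing the human 5-HT1A receptor. Values are mean ± SEM of at least three determinations.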

[5] = target: Beta-2 adrenergic receptor (Homo sapiens, UniProt P07550); assay: Binding affinity at human adrenergic beta2 receptor
[6] = target: T2, 5-hydroxytryptamine receptor 1A (Homo sapiens); assay: Antagonist activity at human 5HT1A expressed in mouse LM(tK-) cells assessed as inhibition of 5-HT-stimulated [35S]GTP-gamma-S binding at 10 uM; assay type: functional, cell-based; parameters: scale not given: the % may be the effect or the level left
How it was run: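 Human 5-HT1A receptor expressed in mouse LM(tk-) cells. [35S]GTPγS binding was stimulated with 300 nM 5-HT, and inhibition was measured at a single compound concentration, the highest that could be accurately tested.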

[7] = target: T1, 5-hydroxytryptamine receptor 1A; assay: Antagonist activity at human 5HT1A expressed in mouse LM(tK-) cells assessed as 5-HT-stimulated [35S]GTPgammaS binding; assay type: functional, cell-based; how it was run: as §1
[8] = target: T2, 5-hydroxytryptamine receptor 1A (Homo sapiens); assay: Antagonist activity at human 5HT1A expressed in mouse LM(tK-) cells assessed as maximal 5-HT-stimulated [35S]GTPgammaS binding relative to 5HT; assay type: functional, cell-based
[9] = tested on: Rattus norvegicus; assay: Blockade of 8-OH-DPAT-induced increase in serum corticosterone level in Spargue-Dawley rat at 0.1 mg/kg, sc; assay type: functional; details: route subcutaneous
How it was run: (§2)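 Male Sprague–Dawley rats received compound sc at 0.03–1.0 mg/kg, 15 min before 0.3 mg/kg sc 8-OH-DPAT. Rats were killed 1 h after the agonist. Serum corticosterone was measured with a 3H-corticosterone kit. Results are mean and standard error, n = 5 rats per group, with percent antagonism of the 8-OH-DPAT-induced rise.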

[10] = tested on: Rattus norvegicus; assay: Blockade of 8-OH-DPAT-induced increase in serum corticosterone level in male Spargue-Dawley rat at 1.0 mg/kg, sc; assay type: functional; details: route subcutaneous; how it was run: as §2
[11] = tested on: Rattus norvegicus; assay: Blockade of 8-OH-DPAT-induced increase in serum corticosterone level in Spargue-Dawley rat at 0.3 mg/kg, sc; assay type: functional; details: route subcutaneous; how it was run: as §2
[12] = tested on: Rattus norvegicus; assay: Blockade of 8-OH-DPAT-induced increase in serum corticosterone level in Spargue-Dawley rat at 0.03 mg/kg, sc; assay type: functional; details: route subcutaneous; how it was run: as §2
[13] = tested on: Rattus norvegicus; assay: Blockade of 8-OH-DPAT-induced increase in serum corticosterone level in sc dosed Spargue-Dawley rat; assay type: functional; how it was run: as §2

Beta-1 adrenergic receptor, sequence (P08588 whole entry): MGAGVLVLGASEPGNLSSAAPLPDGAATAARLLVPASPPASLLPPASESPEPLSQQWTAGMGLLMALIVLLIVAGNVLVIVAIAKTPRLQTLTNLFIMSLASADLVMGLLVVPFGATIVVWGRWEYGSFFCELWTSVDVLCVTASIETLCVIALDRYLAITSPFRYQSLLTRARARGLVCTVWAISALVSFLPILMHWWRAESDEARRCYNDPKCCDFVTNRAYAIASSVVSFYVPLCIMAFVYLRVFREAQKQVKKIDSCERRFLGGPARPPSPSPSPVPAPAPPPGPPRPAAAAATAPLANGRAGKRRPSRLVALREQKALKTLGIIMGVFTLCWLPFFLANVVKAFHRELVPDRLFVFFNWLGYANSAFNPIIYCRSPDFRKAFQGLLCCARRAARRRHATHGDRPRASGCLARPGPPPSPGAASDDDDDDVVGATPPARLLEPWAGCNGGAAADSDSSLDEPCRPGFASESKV
Beta-2 adrenergic receptor, sequence (P07550 whole entry): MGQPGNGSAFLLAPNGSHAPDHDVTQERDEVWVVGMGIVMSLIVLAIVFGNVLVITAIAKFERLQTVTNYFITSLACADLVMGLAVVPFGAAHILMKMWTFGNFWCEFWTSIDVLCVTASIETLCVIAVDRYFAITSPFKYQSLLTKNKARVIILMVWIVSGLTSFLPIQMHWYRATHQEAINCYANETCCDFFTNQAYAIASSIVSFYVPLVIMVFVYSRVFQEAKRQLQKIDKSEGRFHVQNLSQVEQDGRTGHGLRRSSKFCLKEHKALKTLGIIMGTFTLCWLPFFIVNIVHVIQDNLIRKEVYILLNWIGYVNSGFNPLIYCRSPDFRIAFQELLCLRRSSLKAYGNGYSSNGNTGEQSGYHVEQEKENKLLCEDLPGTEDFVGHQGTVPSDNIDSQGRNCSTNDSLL

Which results are given for `O[C@@H](CNC12CC3CC(CC(C3)C1)C2)COc1cccc2[nH]ccc12`?
Ki [1]: 7.92 nM; Ki [2]: 4.65 nM; Activity [3]: 6.38%; Ki [4]: 3.89 nM; Ki [5]: 6.63 nM

Which results are given for `COC(CNC1CCCCC1)COc1cccc2[nH]ccc12` (configuration not stated)?
Activity [6]: 36.2%; Ki [4]: 40.6 nM

With `OC(CNC1CCCCC1)COc1ccc2[nH]ccc2c1` (configuration not stated) as the compound, how does the Ki [4] read?
The Ki was > 3000 nM.

`OC(CCNC1CCCCC1)COc1cccc2[nH]ccc12` (configuration not stated) was tested. Which EC50 [7] did it give?
The EC50 was 394 nM.

What about the Emax [8] of the same compound?
The Emax was 45.6%.

What about the Ki [4] of the same compound?
Its Ki is 125 nM.

For `c1cc(OCCCNC2CCCC2)c2cc[nH]c2c1`, which Ki [2] is on record?
The Ki was 233 nM.

What about the Activity [3] of the same compound?
The Activity was 24.8%.

And the Ki [4]?
The Ki was 94.3 nM.

`CC(C)NCC(O)CCOc1cccc2[nH]ccc12` (configuration not stated) was tested. Which Ki [4] did it give?
Its Ki is 1770 nM.

Which Activity [6] does the source give for `COC(CNC12CC3CC(CC(C3)C1)C2)COc1cccc2[nH]ccc12` (configuration not stated) here?
The Activity was 28.9%.

And the Ki [4]?
Its Ki is 32 nM.

How did the Ki [4] turn out when `C[C@](O)(CNC1CCCCC1)COc1cccc2[nH]ccc12` was run?
Its Ki is 1450 nM.

Which Ki [2] does the source give for `OC(CNC12CC3CC(CC(C3)C1)C2)COc1cccc2[nH]ccc12` (configuration not stated) here?
The Ki was 7.84 nM.

And the Activity [3]?
Its Activity is 6.56%.

What about the Ki [4] of the same compound?
Its Ki is 9.29 nM.

Which Ki [4] does the source give for `OC(CNC12CC3CC(CC(C3)C1)C2)COc1ccc2[nH]ccc2c1` (configuration not stated) here?
The Ki was 833 nM.

How did the Ki [4] turn out when `OC(CCOc1cccc2[nH]ccc12)CNC1CCCCC1` (configuration not stated) was run?
Its Ki is 872 nM.

What does the source list for `O[C@@H](CNC1CCCCC1)COc1cccc2[nH]ccc12`?
Activity [9]: 26%; Ki [1]: 2.37 nM; Ki [2]: 6.68 nM; Activity [3]: 7.52%; Activity [10]: 92%; Activity [11]: 53%; Ki [4]: 1.33 nM; Activity [12]: 13%; ED50 [13]: 2.5 mg/kg; Ki [5]: 3.75 nM

`C[C@](O)(CNC12CC3CC(CC(C3)C1)C2)COc1cccc2[nH]ccc12` was tested. Which Ki [4] did it give?
Its Ki is 868 nM.

`CC(C)NCC(O)COc1cccc2[nH]ccc12` (configuration not stated) was tested. Which Activity [3] did it give?
Its Activity is 9.76%.

For `OC(CNC1CCCCC1)COc1cccc2[nH]ccc12` (configuration not stated), which Ki [2] is on record?
The Ki was 9.83 nM.

What about the Activity [3] of the same compound?
The Activity was 9.88%.

And the Ki [4]?
The Ki was 3.58 nM.

How did the Ki [2] turn out when `CCC(CC)NCC(O)COc1cccc2[nH]ccc12` (configuration not stated) was run?
The Ki was 49.8 nM.

What about the Activity [3] of the same compound?
Its Activity is 4.74%.

And the Ki [4]?
Its Ki is 28.6 nM.

With `OC(CCOc1cccc2[nH]ccc12)CNC12CC3CC(CC(C3)C1)C2` (configuration not stated) as the compound, how does the Ki [4] read?
Its Ki is 551 nM.

`O[C@H](CNC12CC3CC(CC(C3)C1)C2)COc1cccc2[nH]ccc12` was tested. Which Ki [2] did it give?
The Ki was 29.9 nM.

And the Activity [3]?
Its Activity is 3.15%.

What about the Ki [4] of the same compound?
Its Ki is 18.3 nM.

Which Ki [2] does the source give for `OC(CNC1CCCCCC1)COc1cccc2[nH]ccc12` (configuration not stated) here?
The Ki was 11.3 nM.

And the Activity [3]?
The Activity was 8.9%.

What about the Ki [4] of the same compound?
The Ki was 6.82 nM.

For `O[C@@H](CNC1C2CC3CC(C2)CC1C3)COc1cccc2[nH]ccc12` (some centres not stated), which Ki [2] is on record?
Its Ki is 24 nM.

And the Activity [3]?
The Activity was 8.75%.

What about the Ki [4] of the same compound?
The Ki was 11.2 nM.

For `OC(CCNC12CC3CC(CC(C3)C1)C2)COc1cccc2[nH]ccc12` (configuration not stated), which EC50 [7] is on record?
Its EC50 is 854 nM.

And the Emax [8]?
Its Emax is 51.8%.

And the Ki [4]?
Its Ki is 76.1 nM.

How did the Ki [2] turn out when `O[C@H](CNC1CCCCC1)COc1cccc2[nH]ccc12` was run?
The Ki was 50.8 nM.

And the Activity [3]?
Its Activity is 8.87%.

And the Ki [4]?
Its Ki is 26.1 nM.

For `OC(CNC1CCCC1)COc1cccc2[nH]ccc12` (configuration not stated), which Ki [2] is on record?
Its Ki is 35.5 nM.

What about the Activity [3] of the same compound?
The Activity was 11.8%.

And the Ki [4]?
The Ki was 10.6 nM.

Which results are given for `c1cc(OCCCNC2CCCCC2)c2cc[nH]c2c1`?
Activity [6]: 31.3%; Ki [4]: 78.4 nM
